Rows were chosen to be rich in hits. Some 1.6% of all compounds tested hit in one or more screens of this group.
ABCG2 block: inhibitors of human ABCG2 transporter, ABCB1 counter-screen. IgMXP3 cells, JC-1 efflux, flow cytometry. inhibition, % at 6.6 µM. actives 0.1% (n = 190,000). AID 1325;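 active = inhibition above 80%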;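 also: 0% = DMSO and 100% = nicardipine control wells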
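Test system: IgMXP3 (ABCG2) plus far-red-tagged CCRF-Adr (ABCB1) cells. Reagent: JC-1 dye as substrate. Timing: 10 min exposure at 25 °C with rotation, no wash. Measured by: flow cytometric JC-1 green MFI at 530 nm. Read-out: percent efflux inhibition, scaled nicardipine 100% to DMSO 0%. Control set: nicardipine and DMSO wells.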
HSV augment: increases HSV replication in cells; HSV replication augmentation in cells, fold increase; maximum fold increase; actives 0.005% (n = 220,000); AID 1956; in the data active = maximum fold increase above about 1.5; inconclusive = no clear call, values can overlap the other calls; tested in PC3 cells
ABCB1 block: blocks JC-1 efflux by human ABCB1 transporter; actives 0.067% (n = 190,000); CCRF-Adr cells, flow cytometry; inhibition, % at 6.6 µM; P08183; in the data active = inhibition above about 40%;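 also: 0% = vehicle and 100% = reference inhibitor; higher value means more JC-1 retained so stronger ABCB1 efflux block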
PKD1 inh: PKD1 (human) kinase inhibition; PKD1 kinase fluorescence polarization assay; inhibition, % (concentration not given with the values); actives 0.056% (n = 200,000); AID 797; in the data active = inhibition above about 50%
PHOSPHO1 block: PHOSPHO1 (human) inhibition; Q8TCT1; recombinant PHOSPHO1, absorbance phosphatase assay; inhibition, % at 13.3 µM; actives 1.1% (n = 290,000); in the data active = inhibition above about 60%
Target sequence (Q8TCT1 whole entry, looked up): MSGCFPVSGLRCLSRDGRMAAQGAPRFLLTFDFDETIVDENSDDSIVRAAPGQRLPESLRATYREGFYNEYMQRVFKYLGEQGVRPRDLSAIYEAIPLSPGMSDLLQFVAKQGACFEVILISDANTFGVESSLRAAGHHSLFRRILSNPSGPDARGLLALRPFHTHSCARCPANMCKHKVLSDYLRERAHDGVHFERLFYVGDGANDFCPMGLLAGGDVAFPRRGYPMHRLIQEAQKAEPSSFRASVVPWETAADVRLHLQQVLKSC
NCF1 inh: inhibitors of human p47phox binding; P14598; p47phox/p22phox peptide binding, fluorescence polarization, 2 h; inhibition, % at 24.7 µM; actives 0.53% (n = 220,000);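 active = inhibition above about 30%, limit read from the data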;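 also: 0% = p47phox with labelled peptide and 100% = labelled peptide alone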
Target sequence (P14598 whole entry, looked up): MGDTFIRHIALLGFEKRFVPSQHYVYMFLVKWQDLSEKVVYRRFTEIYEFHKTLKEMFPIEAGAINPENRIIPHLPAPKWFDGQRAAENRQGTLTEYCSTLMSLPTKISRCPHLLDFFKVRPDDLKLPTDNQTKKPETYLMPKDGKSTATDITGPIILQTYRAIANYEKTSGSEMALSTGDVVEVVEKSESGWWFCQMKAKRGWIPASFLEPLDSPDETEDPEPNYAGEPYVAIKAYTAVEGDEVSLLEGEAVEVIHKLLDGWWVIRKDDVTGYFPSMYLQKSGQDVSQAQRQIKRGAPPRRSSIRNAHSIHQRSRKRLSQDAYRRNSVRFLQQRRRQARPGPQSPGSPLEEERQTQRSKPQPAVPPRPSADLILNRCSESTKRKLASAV
ABCB1 confirm: confirmation of human ABCB1 transporter inhibitors, ABCG2 counter-screen. CCRF-Adr cells, JC-1 efflux, flow cytometry. shares compounds with ABCG2 block. actives 7% (n = 270). inhibition, % at 6.6 µM;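 active = inhibition of pump activity above 50%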;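 also: 0% = DMSO and 100% = nicardipine full pump inhibition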
ABCG2 single pt: inhibits human ABCG2 efflux, confirmed at single point; AID 1453; IgMXP3 cells, JC-1 efflux, flow cytometry; shares compounds with ABCG2 block; inhibition, % at 6.6 µM; actives 6% (n = 270);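 active = inhibition above 50%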;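 also: 0% = DMSO wells and 100% = nicardipine pump inhibitor wells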
IgMXP3 fluor: counter-screen for ABCG2 inhibitors: compound fluorescence in IgMXP3 cells; shares compounds with ABCG2 block; actives 30% (n = 270); compound autofluorescence 488/530 nm, flow; active compounds read high; fluorescence at 6.6 µM;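 active = fluorescence in ABCG2-expressing cells above the plate's control-well mean plus 3 SD, cut at about 15 in these data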;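 also: median cell fluorescence with compound minus that of DMSO-treated control cells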
CCRF-Adr fluor: CCRF-Adr autofluorescence flag for ABCB1 confirmation | CCRF-Adr cells, compound autofluorescence 488/530 nm, flow cytometry; active compounds read high | AID 1483 | shares compounds with ABCG2 block | fluorescence at 6.6 µM | actives 30% (n = 270);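 active = fluorescence beyond the plate control mean plus 3 SD, with a fluorescence-to-maximum score over 2, cut at about 25 in these data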
* = called active by the depositor; i = inactive; ? = inconclusive; . = no result shown; + = active, no number.

SMILES	ABCG2 block	HSV augment	ABCB1 block	PKD1 inh	PHOSPHO1 block	NCF1 inh	ABCB1 confirm	ABCG2 single pt	IgMXP3 fluor	CCRF-Adr fluor
CCOc1cc(CNCCSc2nnnn2C)cc(Br)c1OCc1ccc(F)cc1	105*	i	10	-3	8	-8	1	11	-1.8	34*
CSc1nc(N2CCCC2)c2c(c1C#N)CC(C)(C)OC2	63	i	7	-8	-62	-3	16	32	0.96	0.11
CCc1nnc(NC(=O)CSc2nnc(Cc3ccccc3)n2Cc2ccccc2)s1	5	i	1	-3	31	-16	.	.	.	.
COc1cccc(NC(=O)CCC(=O)Nc2ccc3nc(N4CCOCC4)cc(C)c3c2)c1	.	.	.	.	26	.	.	.	.	.
O=[N+]([O-])c1ccc(OCCN2CCCCCC2)cc1	81*	i	0	-1	8	-8	0	3	0.21	5.8
CCCc1ccc2oc(C(=O)N3CCCC3)c(C)c2c1	.	.	.	.	-8	.	.	.	.	.
CCOC(=O)Cn1c(=O)c2c(nc3n2CC(C)CN3Cc2ccccc2)n(C)c1=O (stereo not drawn)	.	.	.	.	35	.	.	.	.	.
CCN(CC)c1ccc(/C=C2/C(=O)c3ccc(C(=O)O)cc3C2=O)cc1	+	i	140*	-18	6	-242	-46	-162	251*	169*
Cc1cc(-c2sccc2Br)nc(-n2cccc2)n1	92*	i	1	-8	8	-7	1	33	-1.9	-4.7
O=C1NC(CCc2ccccc2)C(=O)N1Cc1cccc2ccccc12 (stereo not drawn)	159*	i	90*	-4	13	-10	0	-1	-0.29	-2.7
O=C(/C=C/c1cccc([N+](=O)[O-])c1)Nc1cccc(NC(=O)c2cccs2)c1	+	i	+	-3	7	-14	13	31	-0.59	0.66
Cc1nn(-c2nnc(C)c(=O)[nH]2)c(C)c1SCC(=O)Nc1ccc(F)cc1	0	i	0	-6	55	-8	.	.	.	.
CCOC(=O)c1sc(NN=C(C(=O)OC)C(=O)OC)c(C(=O)OCC)c1C	126*	i	0	2	1	-19	2	26	-1.3	-1.2
COc1ccc(CNc2nc(-c3cccnc3)nn2C(C)=O)cc1	8	i	-1	-4	-4	-11	.	.	.	.
Nc1cc(=O)[nH]c(SCC(=O)c2ccc(F)cc2)n1	.	.	.	.	6	.	.	.	.	.
Cc1ccc(N=Cc2c(O)n(-c3nccs3)c(=O)c3ccccc23)cc1	73	?	41*	-4	4	-39	5	37	-0.29	8.8
CC(C)CCOc1cccc(OCC(=O)O)c1	108*	i	30	-1	14	-67	1	3	8.3	-0.84
CCc1ccc(NC(=O)CSc2nc3ccccc3c(=O)n2CCCC(=O)N2CCCC2)cc1	70	i	71*	-3	29	-14	24	44	-3.4	-5.6
O=C(NC(=S)Nc1cc([N+](=O)[O-])ccc1O)C1CC1	.	.	.	.	33	.	.	.	.	.
COc1ccc(/C=N/NC(=O)c2ccccc2F)cc1CN1CCN(c2ccc(F)cc2)CC1	24	i	52*	1	-7	-4	31	7	0.36	-2.3
O=C(N/N=C/c1cc(Cl)cc([N+](=O)[O-])c1O)c1ccccc1NS(=O)(=O)c1cccs1	.	i	.	.	-12	-9	.	.	.	.
CCN(CC)c1ccc(/C=c2\sc3nnc(-c4ccccc4Cl)n3c2=O)cc1	78	i	60*	1	41	-199	28	-54	202*	204*
COc1cc(C(=O)N/N=C/c2ccc(OC)c(CN3CCN(c4ccc(F)cc4)CC3)c2)ccc1O	16	i	45*	7	-10	.	64*	37	-2	-3.1
O=C(COC(=O)c1ccccc1OCC(=O)Nc1ccc(Br)cc1)Nc1ccccc1	84*	i	3	-2	6	3	1	26	-0.79	-0.74
CC[C@H](C)NC(=O)CCCCCn1c(=S)[nH]c2c([nH]c3ccc(OC)cc32)c1=O	0	i	0	-5	4	13	.	.	.	.
SMILES	ABCG2 block	HSV augment	ABCB1 block	PKD1 inh	PHOSPHO1 block	NCF1 inh	ABCB1 confirm	ABCG2 single pt	IgMXP3 fluor	CCRF-Adr fluor
COc1ccc(C(=O)/C=C/C(=O)N(CC(=O)NC2CCCCC2)CC2CCCO2)c(O)c1 (stereo not drawn)	6	i	2	0	10	-4	.	.	.	.
O=C(OC1CCOC1=O)c1ccc(CO)cc1 (stereo not drawn)	.	.	.	.	18	.	.	.	.	.
CCOc1ccc2nc(-c3cc(NC(C)=O)ccc3O)sc2c1	3	i	0	8	12	-9	.	.	.	.
COc1ccc(-c2noc3c2-c2nc(-c4ccc(Br)cc4)sc2CC3)cc1	.	i	.	.	.	.	.	.	.	.
Cc1c(C#N)c(NC(=O)CCl)n(Cc2ccc(F)cc2)c1C	12	i	45*	3	-4	-5	1	1	4.9	8.6
O=C(CN1CCc2ccccc2C1)Nc1ccccc1C(F)(F)F	.	.	.	.	14	.	.	.	.	.
OCC1(Cc2ccc(F)cc2F)CCCN(CCCc2ccccc2)C1 (stereo not drawn)	.	.	.	.	14	.	.	.	.	.
O=C(Nc1nc2ccc([N+](=O)[O-])cc2s1)c1c(F)cccc1F	80	i	1	-6	43	0	0	30	-3.4	-5.7
COc1cccc(/C=C(/C(=O)OCC(=O)NC2CCCC(C)C2C)c2ccccc2)c1 (stereo not drawn)	79	i	9	-15	1	-15	4	23	-1.4	-4
CCc1ccc(OCCCCN(C)Cc2ccccc2)cc1	.	.	.	.	3	.	.	.	.	.
O=C(NCCc1ccccc1)c1ccc2nc(-c3ccco3)c(-c3ccco3)nc2c1	-3	i	-1	1	53	-14	.	.	.	.
CC(C)Sc1nc2ccccc2[nH]1	1	i	0	-1	0	-5	.	.	.	.
COc1ccc(-c2cc(C(F)(F)F)n3nc(N)nc3n2)cc1	11	i	0	-1	5	-9	.	.	.	.
Cc1ccc(C)c(N2C(=O)CN=C2Nc2ccccc2Cl)c1	1	i	1	-4	0	-13	.	.	.	.
